Test results taken from ChEMBL document CHEMBL1255483, “Intra- and extracellular activities of dicloxacillin against Staphylococcus aureus in vivo and in vitro” (Antimicrob Agents Chemother, 2010).
In brackets after ≈: the same amount, converted by molar mass.

Tests used:
Staphylococcus aureus [1] = assay: Bactericidal activity against Staphylococcus aureus ATCC 25923 assessed as log reduction in bacterial count at 10 times MIC after 24 hrs by time-kill assay; format: functional
Procedure, shortened: (§1)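 Broth time-kill: MSSA at 10⁶ CFU/ml exposed to a wide range of dicloxacillin concentrations. CFU counted after 5 and 24 h and expressed as change in log₁₀ CFU/ml from time zero. Multiples refer to the MIC by CLSI microdilution at pH 7.4. n = 3.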

[2] = Ratio of fCmax in NMRI mouse at 340 mg/kg administered every 24 hrs to MIC for Staphylococcus aureus E19977
Staphylococcus aureus [3] = assay: Bactericidal activity against Staphylococcus aureus E19977 assessed as log reduction in bacterial count at 10 times MIC after 24 hrs by time-kill assay; format: functional; procedure, shortened: as §1
[4] = Half-life in NMRI mouse at 60 mg/kg, sc; format: ADME, organism-based; design: dose 60 mg/kg, route subcutaneous; conditions: in vivo
Procedure, shortened: (§2)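 Single subcutaneous DCX doses given to NMRI mice. Blood was collected into EDTA tubes, and plasma drug was assayed by microbiological bioassay with S. lutea ATCC 9391 (detection limit 1.5 mg/liter, linear to 100 mg/liter). Values came from noncompartmental analysis. Terminal half-life was fitted monoexponentially to the last four time points. AUC24 combined the trapezoidal rule over mean points with exact integration of the fitted curve extrapolated to 24 h.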

[5] = AUC (24 hrs) in NMRI mouse at 30 mg/kg, sc; format: ADME, organism-based; design: time < 24 hr, dose 30 mg/kg, route subcutaneous; conditions: plasma; procedure, shortened: as §2
[6] = Ratio of fAUC (24 hrs) in NMRI mouse at 240 mg/kg administered every 6 hrs to MIC for Staphylococcus aureus E19977; format: functional
Procedure, shortened: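 Modeled free AUC over 24 h divided by the MIC, not measured directly. Single subcutaneous DCX doses were given to NMRI mice, and plasma was assayed by S. lutea bioassay. Noncompartmental analysis used trapezoidal mean points plus a fitted monoexponential extrapolated to 24 h. Free fraction came from a square-root fit to plasma ultrafiltration binding (10–400 mg/liter spike, 1 h, 37°C). The MIC was measured by broth microdilution at pH 7.4.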

Mus musculus [7] = species: Mus musculus; assay: Protein binding in NMRI mouse at 30 mg/l by ultrafiltration; format: ADME, organism-based; conditions: in vivo
Procedure, shortened: (§3)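 Plasma binding was measured by ultrafiltration. EDTA blood from healthy mice, or from NMRI mice infected intraperitoneally for 6 h with E19977, was spiked with DCX at 10–400 mg/liter, with PBS controls. Samples were held 1 h at 37°C, then centrifuged through 30-kDa filters at 3,000 × g for 8 min at 37°C. Total and filtrate drug were measured by S. lutea bioassay.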

Staphylococcus aureus [8] = assay: Bactericidal activity against Staphylococcus aureus ATCC 25923 infected in human THP1 cells assessed as log reduction in bacterial count at 10 times MIC after 24 hrs by time-kill assay; format: functional, THP-1
Procedure, shortened: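 Intracellular model in THP-1 macrophages: opsonized S. aureus was added at 4 bacteria per macrophage for 45 min. Non-phagocytized bacteria were removed by washing and brief PBS incubation with gentamicin (50 mg/liter). Cells were then incubated up to 24 h with a wide range of extracellular dicloxacillin concentrations. Result is change in log₁₀ CFU per mg cell protein from time zero. n = 3.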

[9] = fT>MIC in Staphylococcus aureus E19977 infected NMRI mouse at 300 mg/kg administered every 12 hrs; format: functional
Procedure, shortened: (§4)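 Calculated percentage of 24 h at steady state that free plasma DCX exceeds the strain MIC (microdilution, pH 7.4). Concentrations were simulated from single subcutaneous dose plasma curves in NMRI mice (S. lutea bioassay), adjusted with a square-root model of concentration-dependent free fraction from ultrafiltration. The regimen was dosed subcutaneously in mice infected intraperitoneally with 10^7.4 CFU, and peritoneal CFU were read after 24 h of therapy.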

Staphylococcus aureus [10] = assay: Bacteriostatic activity against Staphylococcus aureus E19977 infected in human THP-1 cells after 24 hrs; format: functional
Procedure, shortened: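 Human THP-1 macrophages were infected with opsonized S. aureus at 4 bacteria per macrophage for 45 min. Non-phagocytized bacteria were removed by washing and a brief incubation in PBS with gentamicin 50 mg/liter. Cells were then incubated up to 24 h with DCX over a wide range of extracellular concentrations. The read-out was Δlog CFU per mg cell protein versus time zero (n = 3), with sigmoidal fitting and Cstatic by interpolation.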

Staphylococcus aureus [11] = assay: Antimicrobial activity against Staphylococcus aureus E19977 after 24 hrs; format: functional, organism-based; conditions: E19977, 24 h
Procedure, shortened: (§5)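 Extracellular broth time- and concentration-kill test. The inoculum was ~10⁶ CFU/ml, exposed to a wide range of DCX concentrations, with CFU counted after 5 and 24 h. The read-out was Δlog CFU/ml versus time zero (mean ± SD, n = 3). A sigmoidal fit with slope 1 gave Emax and EC50. Cstatic was read by graphical interpolation as the concentration giving no change from the inoculum.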

Staphylococcus aureus [12] = assay: Bacteriostatic activity against Staphylococcus aureus E19977 after 24 hrs; format: functional; procedure, shortened: as §5
Staphylococcus aureus [13] = assay: Bactericidal activity against Staphylococcus aureus ATCC 25923 assessed as log change in bacterial count after 24 hrs; format: functional; procedure, shortened: as §5
Staphylococcus aureus [14] = assay: Antimicrobial activity against Staphylococcus aureus E19977 by broth microdilution method at pH 5.4
[15] = Ratio of fAUC (24 hrs) in NMRI mouse at 160 mg/kg administered every 3 hrs to MIC for Staphylococcus aureus E19977; format: functional
Procedure, shortened: (§6)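 Free-drug AUC24/MIC was modelled for repeated subcutaneous regimens. Single-dose NMRI plasma concentration-time curves were combined with the best-fitting square-root expression for the concentration-dependent free fraction. The result was divided by the E19977 MIC.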

Staphylococcus aureus [16] = assay: Bactericidal activity against Staphylococcus aureus E19977 assessed as log reduction in bacterial count at 10 times MIC after 5 hrs by time-kill assay; format: functional; procedure, shortened: as §1
Staphylococcus aureus [17] = assay: Antimicrobial activity against Staphylococcus aureus ATCC 25923 by broth microdilution method at pH 5.4
[18] = Half-life in NMRI mouse at 300 mg/kg, sc; format: ADME, organism-based; design: dose 300 mg/kg, route subcutaneous; conditions: in vivo; procedure, shortened: as §2
[19] = fT>MIC in Staphylococcus aureus E19977 infected NMRI mouse at 160 mg/kg administered every 3 hrs; format: functional; procedure, shortened: as §4
[20] = Ratio of fCmax in NMRI mouse at 120 mg/kg administered every 3 hrs to MIC for Staphylococcus aureus E19977; format: functional
Procedure, shortened: (§7)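 Free Cmax/MIC was modelled, not measured. Single-dose subcutaneous plasma curves from NMRI mice were projected to the multiple-dose regimens. Free fraction came from a square-root fit of unbound fraction versus total concentration. Binding was measured by ultrafiltration of mouse plasma spiked with 10–400 mg/liter and held 1 h at 37°C. MIC was for strain E19977.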

[21] = Ratio of fAUC (24 hrs) in NMRI mouse at 120 mg/kg administered every 6 hrs to MIC for Staphylococcus aureus E19977; format: functional; procedure, shortened: as §6
[22] = Ratio of fCmax in NMRI mouse at 80 mg/kg to MIC for Staphylococcus aureus E19977
Mus musculus [23] = species: Mus musculus; assay: Protein binding in NMRI mouse infected with Staphylococcus aureus E19977 at 270 mg/l by ultrafiltration; format: ADME, organism-based; conditions: in vivo; procedure, shortened: as §3
[24] = Ratio of fCmax in NMRI mouse at 120 mg/kg administered every 24 hrs to MIC for Staphylococcus aureus E19977; format: functional; procedure, shortened: as §7

## Cc1onc(-c2c(Cl)cccc2Cl)c1C(=O)N[C@@H]1C(=O)N2[C@@H]1SC(C)(C)[C@@H]2C(=O)O [DICLOXACILLIN]
Staphylococcus aureus [1]
  FC: 3
[2]
  Ratio: 233.35
Staphylococcus aureus [3]
  FC: 3
[4]
  half-life: 25 min
[5]
  AUC at 24 h: 21400 ng·h/mL
[6]
  fAUC/MIC: 572.83 h
Mus musculus [7]
  Activity: 91.5%
Staphylococcus aureus [8]
  FC: <1
[9]
  fT>MIC: 35.28%
Staphylococcus aureus [10]
  Activity: 0.89 mg/L
Staphylococcus aureus [11]
  EC50: 0.5 µg/mL (≈ 1.06 µM)
Staphylococcus aureus [12]
  Activity: 0.43 mg/L
Staphylococcus aureus [13]
  Emax: -3.19 deltalog10CFU/ml
Staphylococcus aureus [14]
  MIC: 0.125 µg/mL (≈ 0.266 µM)
[15]
  fAUC/MIC: 556.4 h
Staphylococcus aureus [16]
  FC: <1
Staphylococcus aureus [17]
  MIC: 0.031 µg/mL (≈ 0.0659 µM)
[18]
  half-life: 30 min
[19]
  fT>MIC: 96.11%
[20]
  Ratio: 61.6
[21]
  fAUC/MIC: 175.82 h
[22]
  Ratio: 30.64
Mus musculus [23]
  Activity: 80.7%
[24]
  Ratio: 61.6
